Measurements from ChEMBL document CHEMBL1152808, “Novel adenosine-derived inhibitors of 70 kDa heat shock protein, discovered through structure-based design” (J Med Chem, 2009).
Calls of active or inactive are those of the source. No cut-off for these calls is given here.

Assays:
[1] = Binding affinity to HSP90 by fluorescence polarization assay
[2] = Displacement of fluorescein labeled N6-(6-amino)hexyl-ATP-5-FAM from HSP70 by fluorescence polarization assay
In short: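 Competitive FP binding: displacement of fluorescein-labelled ATP-based probe N6-(6-amino)hexyl-ATP-5-FAM (probe KD 0.4 µM) from HSP70 at 0.4 µM protein; IC50 from binding competition.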

HCT-116 [3] = test: Cytotoxicity against human HCT116 cells by SRB assay; format: functional
In short: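 HCT116 human colon tumour cells; growth inhibition measured by sulforhodamine B (SRB) staining; GI50 reported.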

HCT-116 [4] = test: Inhibition of HSP70 in human HCT116 cells assessed as reduction of […] protein levels after 24 hrs by Western blot; format: cell-based
In short: (§1)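 HCT116 cells exposed to compound for 24 h at 0.05 or 0.1 µM or 2.5-40 µM. Raf-1, Her2 and HSP70 expression detected by Western blot. GAPDH served as loading control.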

[5] = Binding affinity to HSP70 by Biocore direct binding assay
In short: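 SPR direct binding: double His-tagged HSP70 construct immobilized on a Biacore sensor chip; KD determined from direct ligand binding.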

HCT-116 [6] = test: Inhibition of HSP70 in human HCT116 cells assessed as reduction of Raf1 protein levels after 24 hrs by Western blot; format: cell-based; in short: as §1

Compound | IC50 [1] | IC50 [2] | GI50 (HCT-116 [3]) | Activity (HCT-116 [4]) | Kd [5] | Activity (HCT-116 [6])
Nc1ncnc2c1nc(NCc1ccc3ncccc3c1)n2[C@@H]1O[C@H](CO)[C@@H](O)[C@H]1O | > 400 µM | 2.9 µM | > 80 µM |  |  | 
CNc1nc2c(N)ncnc2n1[C@@H]1O[C@H](CO)[C@@H](O)[C@H]1O | > 400 µM | 17 µM | 13 µM |  |  | 
Nc1ncnc2c1nc(N)n2[C@@H]1O[C@H](CO)[C@@H](O)[C@H]1O | > 400 µM | 9.4 µM | 0.05 µM | inactive | 11 µM | inactive
N#Cc1ccc(COC[C@H]2O[C@@H](n3c(NCc4ccccc4)nc4c(N)ncnc43)[C@H](O)[C@@H]2O)cc1 | > 400 µM | 1.3 µM | > 80 µM |  | 0.2 µM | 
COC[C@H]1O[C@@H](n2c(NCc3ccc(Cl)c(Cl)c3)nc3c(N)ncnc32)[C@H](O)[C@@H]1O | > 400 µM | 3.2 µM | > 80 µM |  |  | 
Nc1ncnc2c1nc(NCc1ccc3ncccc3c1)n2[C@@H]1O[C@H](COCc2ccc(C(F)(F)F)cc2)[C@@H](O)[C@H]1O | > 400 µM | 0.6 µM | 27 µM |  | 0.06 µM | 
N#Cc1ccc(COC[C@H]2O[C@@H](n3c(NCc4ccc5ncccc5c4)nc4c(N)ncnc43)[C@H](O)[C@@H]2O)cc1 | > 400 µM | 0.9 µM | > 80 µM |  | 0.05 µM | 
Nc1ncnc2c1ncn2[C@@H]1O[C@H](COP(=O)(O)OP(=O)(O)OP(=O)(O)O)[C@@H](O)[C@H]1O [ADENOSINE TRIPHOSPHATE] | > 400 µM | 0.5 µM |  |  |  | 
Nc1ncnc2c1nc(NCc1ccc3ncccc3c1)n2[C@@H]1O[C@H](COCc2cc(F)c(F)c(F)c2)[C@@H](O)[C@H]1O | > 400 µM | < 0.4 µM | 18 µM |  | 0.12 µM | 
Nc1ncnc2c1ncn2[C@@H]1O[C@H](CO)[C@@H](O)[C@H]1O [ADENOSINE] | > 400 µM | 560 µM |  |  |  | 
N#Cc1ccc(COC[C@H]2O[C@@H](n3c(NCc4ccc(Cl)c(Cl)c4)nc4c(N)ncnc43)[C@H](O)[C@@H]2O)cc1 | > 400 µM | 0.5 µM | 5 µM | Active | 0.3 µM | Active
Nc1ncnc2c1nc(NCc1ccc(Cl)c(Cl)c1)n2[C@@H]1O[C@H](COCc2ccccc2)[C@@H](O)[C@H]1O | > 400 µM | 2.4 µM | > 80 µM |  |  | 
Nc1ncnc2c1nc(NCc1ccc(Cl)c(Cl)c1)n2[C@@H]1O[C@H](CO)[C@@H](O)[C@H]1O | > 400 µM | 9.1 µM | 26 µM |  |  | 
Nc1ncnc2c1nc(NCc1ccc3c(c1)OCO3)n2[C@@H]1O[C@H](CO)[C@@H](O)[C@H]1O | > 400 µM | 4.9 µM | > 80 µM |  |  | 
Nc1ncnc2c1ncn2[C@@H]1O[C@H](COP(=O)(O)OP(=O)(O)O)[C@@H](O)[C@H]1O [ADENOSINE DIPHOSPHATE] | > 400 µM | 0.5 µM |  |  | 0.5 µM | 
Nc1ncnc2c1nc(NCc1ccccc1)n2[C@@H]1O[C@H](CO)[C@@H](O)[C@H]1O | > 400 µM | 10 µM | > 80 µM |  |  | 
Nc1ncnc2c1nc(NCc1ccc(Cl)c(Cl)c1)n2[C@@H]1O[C@H](COCc2cc(F)c(F)c(F)c2)[C@@H](O)[C@H]1O | > 400 µM | 1.7 µM | 13 µM |  | 4.2 µM | 
